Screens from PubChem.
HSF-1 act = increases HSF-1 driven luciferase reporter signal | NIH3T3-HGL HSF-1 luciferase reporter, MG132, 8 h; 100% = twice DMSO control signal | activation, % at 9 µM | 300,000 compounds, 1.7% hits | AID 504408;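 active = mean replicate activation of at least 50% with a set share of replicates each reaching 50%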;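 also: 0% = median of the neutral control wells and 100% = twice that signal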
Rad51 HR inh = Rad51 (human) homologous recombination inhibition; Q06609; 200,000 compounds, 0.085% hits; inhibition, % at 10 µM; hRad51 DNA strand exchange, fluorescence dequenching; AID 1385;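 active = inhibition above 40% at the single screening dose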;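 also: 0% = DMSO control wells and 100% = blanks with heterologous ssDNA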
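material = hRad51 filaments on single-stranded DNA | reagent = Donor/quencher-labelled 47-bp dsDNA substrate | compound = 10 µM final, single point | schedule = strand-exchange reaction 15 min at room temperature | measured by = fluorescein emission 520 nm, excitation 485 nm | read-out basis = % inhibition versus plate control and blank means | benchmarks = plate controls and plate blanks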
Mdm2 ligase inh = inhibitors of human Mdm2 E3 ubiquitin ligase. Q00987. cell-based MDM2 ubiquitination luciferase reporter, 2 h; 0 = plate control, 100 = twice control, blank-subtracted. signal enhancement, % at 5 µM. 210,000 compounds, 0.11% hits;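 active = signal enhancement of 30% or more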;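 also: luminescence tracks abundance of the self-degrading MDM2-luciferase fusion protein; higher signal means inhibition of MDM2 E3 ligase activity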
Target sequence (Q00987 whole entry, looked up, the tested form may be a part): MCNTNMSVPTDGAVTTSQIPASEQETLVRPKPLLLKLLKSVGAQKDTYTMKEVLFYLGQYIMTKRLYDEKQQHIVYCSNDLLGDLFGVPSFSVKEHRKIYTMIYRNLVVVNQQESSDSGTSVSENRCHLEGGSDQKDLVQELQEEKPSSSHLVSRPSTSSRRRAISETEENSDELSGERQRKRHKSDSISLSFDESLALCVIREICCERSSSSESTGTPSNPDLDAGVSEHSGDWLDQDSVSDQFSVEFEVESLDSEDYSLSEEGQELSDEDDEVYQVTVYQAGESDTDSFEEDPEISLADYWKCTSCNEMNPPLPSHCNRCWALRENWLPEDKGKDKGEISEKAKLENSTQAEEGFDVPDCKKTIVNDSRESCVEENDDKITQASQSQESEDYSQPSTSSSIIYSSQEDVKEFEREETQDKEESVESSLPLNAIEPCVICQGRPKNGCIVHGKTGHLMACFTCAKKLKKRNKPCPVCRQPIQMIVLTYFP
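test system = mammalian cells stably expressing self-ubiquitinating, self-degrading MDM2 E3–luciferase fusion | quantity = 2000 cells/well | incubation = cell settling 4 h, compound treatment 2 h, both 37 °C | signal = luminescence with SteadyLite reagent, 15 min at room temperature | evaluation = % enhancement relative to plate controls after blank subtraction | benchmarks = plate controls and plate blanks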
HSV replic up = increases HSV replication in cells | HSV replication augmentation in cells, fold increase | maximum fold increase | 220,000 compounds, 0.005% hits | AID 1956; in the data active = maximum fold increase above about 1.5; tested in PC3 cells
HSF1 inh = HSF1 inhibition; NIH3T3-HGL HSE-luciferase, MG132-induced, luminescence 8 h; active compounds read low; activity change, negative = inhibition, % at 7.5 µM (by protocol); AID 2098; 300,000 compounds, 0.77% hits;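 active = more than half of replicate wells show activity change below -50%, luminescence cut by over half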;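 also: luciferase reports HSF-1 transcriptional activity via heat shock element; 0% = median of DMSO wells and -100% = zero luminescence signal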
Hsp70 act = transcriptional activators of Hsp70; 200,000 compounds, 0.04% hits; HeLa Hsp70 promoter luciferase reporter, luminescence; scaled: vehicle 0, proteasome-inhibitor control 100%; activation, % at 10 µM;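 active = activation above the mean across all tested compounds plus 3 SD, cutoff set per campaign, cut at about 5.5% in these data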;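 also: 100% = MG132 at 30 µM as the positive control and 0% = DMSO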
An asterisk follows results filed as active. An excerpt weighted towards active compounds, which were near 2.6% of everything screened.

What do the screens show for `Cc1occc1C(=O)N=Nc1c(O)[nH]c2ccc(Br)cc12`?
HSF-1 act: 50*; Rad51 HR inh: 2; Mdm2 ligase inh: -6; HSV replic up: inactive; HSF1 inh: 20; Hsp70 act: 0

How did Cc1cc(NC(=O)CSc2c3c(nc4ccccc24)CCC3)no1 do in these assays?
HSF-1 act: 72*; Mdm2 ligase inh: -18; HSF1 inh: 57; Hsp70 act: -1

How did CN(C)c1ccc(N=c2sc3ccccc3n2C)cc1 do in these assays?
HSF-1 act: 110*; Rad51 HR inh: -2; Mdm2 ligase inh: -16; HSV replic up: inactive; HSF1 inh: 70; Hsp70 act: 0

What do the screens show for `Brc1ccc(OCCOCCOc2cccc3cccnc23)cc1`?
HSF-1 act: 20; Rad51 HR inh: 3; HSV replic up: inactive; HSF1 inh: 10; Hsp70 act: 0

How did CC1=NN(c2ccccc2)C(=O)/C1=C/C=C/C=C/N(C)C do in these assays?
HSF-1 act: 32; Rad51 HR inh: -36; Mdm2 ligase inh: -7; HSV replic up: inactive; HSF1 inh: 12; Hsp70 act: 0

How did c1cncc(CN=C2Nc3ccccc3CS2)c1 do in these assays?
HSF-1 act: 15; Rad51 HR inh: -2; Mdm2 ligase inh: -8; HSV replic up: inactive; HSF1 inh: 5; Hsp70 act: 0

Results for COc1ccccc1NC(=O)c1cnc(SCC(=O)NCC2CCCO2)n(C)c1=O (configuration not stated) ?
HSF-1 act: 171*; HSF1 inh: 164

How did C=C1CC2(OC1=O)c1ccccc1CCc1ccccc12 do in these assays?
HSF-1 act: 60*; HSF1 inh: 60*

How did CNc1nc(SC(C)C(=O)Nc2ccc(Cl)c(Cl)c2)nc(N2CCOCC2)n1 (configuration not stated) do in these assays?
HSF-1 act: 68*; Rad51 HR inh: 9; Mdm2 ligase inh: -5; HSV replic up: inactive; HSF1 inh: 12; Hsp70 act: 0

How did NC(=O)c1nsc(C(=O)N(c2ccc3c(c2)OCCO3)C(C(=O)NCC2CCCO2)c2ccc(F)cc2)c1N (configuration not stated) do in these assays?
HSF-1 act: -54; HSF1 inh: -54*

How did Cc1ccccc1NC(=O)Nc1nnc(Cc2ccc([N+](=O)[O-])cc2)s1 do in these assays?
HSF-1 act: 7; Rad51 HR inh: 0; Mdm2 ligase inh: -1; HSV replic up: inactive; HSF1 inh: 3; Hsp70 act: 0

How did CSC1=NC(C(Cl)(Cl)Cl)N=C(c2ccc(C)cc2)N1 (configuration not stated) do in these assays?
HSF-1 act: 1; Rad51 HR inh: 3; Mdm2 ligase inh: -14; HSV replic up: inactive; HSF1 inh: 5; Hsp70 act: 0

How did S=c1[nH]nc(-c2cc(-c3ccccc3)n[nH]2)n1/N=C/C(Br)=C/c1ccccc1 do in these assays?
HSF-1 act: 104*; Rad51 HR inh: -7; Mdm2 ligase inh: -5; HSV replic up: inactive; HSF1 inh: 99

How did COc1cccc(NC(=O)c2ccc3c(c2)N(C)CCS3)c1 do in these assays?
HSF-1 act: 92*; HSF1 inh: 63

How did OCCN(Cc1ccccc1)Cc1cccc(Cl)c1Cl do in these assays?
HSF-1 act: -82; Rad51 HR inh: -4; Mdm2 ligase inh: 2; HSV replic up: inactive; HSF1 inh: -80*; Hsp70 act: 0

What do the screens show for `COc1ccc(CNc2ncnc3sccc23)cc1`?
HSF-1 act: -5; HSF1 inh: -8

Results for Cc1cc(/C=N/NC(=O)c2cccs2)c(C)n1-c1ccccc1 ?
HSF-1 act: -74; Rad51 HR inh: 2; Mdm2 ligase inh: -35; HSV replic up: inactive; HSF1 inh: -69*; Hsp70 act: 0

Results for CCCCN(CC)C(=O)Cn1ncc2c3ccccc3n(CCC)c2c1=O ?
HSF-1 act: 3; HSF1 inh: -5

What do the screens show for `Cc1cccc(C(=O)NC(CC(=O)O)c2ccc(OC3CCCC3)cc2)c1[N+](=O)[O-]` (configuration not stated)?
HSF-1 act: 6; Rad51 HR inh: 44*; Mdm2 ligase inh: -2; HSV replic up: inactive; HSF1 inh: 9; Hsp70 act: 0

What do the screens show for `Cc1ccc(-c2nc3ncccc3o2)cc1NC(=O)C(C)C`?
HSF-1 act: -8; HSF1 inh: -6

Results for O=c1cc(-c2ccccc2Cl)oc2cc(O)cc(O)c12 ?
HSF-1 act: 4; Rad51 HR inh: -5; HSV replic up: inactive; HSF1 inh: 2; Hsp70 act: 0

What do the screens show for `CN1C(=O)SC(Nc2ccccc2)C1=O` (configuration not stated)?
HSF-1 act: 4; Rad51 HR inh: -3; Mdm2 ligase inh: -3; HSV replic up: inactive; HSF1 inh: -11; Hsp70 act: 0

Results for O=C(/C=C/c1ccccc1)Nc1cccc(C(=O)O)c1 ?
HSF-1 act: -83; Rad51 HR inh: -5; Mdm2 ligase inh: -86; HSV replic up: inactive; HSF1 inh: -78*; Hsp70 act: -1

What do the screens show for `CC(=O)N(Cc1c(C)nn(-c2ccccc2)c1Cl)c1ccc(Cl)cc1`?
HSF-1 act: 6; Rad51 HR inh: 8; Mdm2 ligase inh: -8; HSV replic up: inactive; HSF1 inh: 6; Hsp70 act: 0

Results for COc1ccc(N(CC(=O)NCc2ccccc2OC)S(=O)(=O)c2ccccc2)cc1 ?
HSF-1 act: -19; HSF1 inh: -1

What do the screens show for `COc1cccc(N2CCN(S(=O)(=O)c3cc4c(cc3C)N(C)CCO4)CC2)c1`?
HSF-1 act: 55*; HSF1 inh: 34

How did O=C(/C=C\c1ccccc1OC(=O)c1ccccc1F)c1cc2ccccc2o1 do in these assays?
HSF-1 act: 166*; Rad51 HR inh: -1; Mdm2 ligase inh: -14; HSV replic up: inactive; HSF1 inh: 124; Hsp70 act: 0

Results for N/C(=N\OC(=O)COc1ccc2ccccc2c1Br)c1ccccn1 ?
HSF-1 act: 83*; HSV replic up: inactive; HSF1 inh: 48; Hsp70 act: 0

What do the screens show for `N#Cc1ccc(S(=O)(=O)NCC(=O)OCC(=O)N2CCCC2=O)cc1`?
HSF-1 act: 4; HSF1 inh: -4

Results for O=C1CCC(=O)N1Cc1c(Cl)cccc1Cl ?
HSF-1 act: 2; HSF1 inh: -1

What do the screens show for `Cc1ccc(S(=O)(=O)Nc2nc3ccccc3nc2NCc2ccco2)cc1`?
HSF-1 act: 68*; Rad51 HR inh: -5; Mdm2 ligase inh: -10; HSV replic up: inactive; HSF1 inh: 44; Hsp70 act: 0

What do the screens show for `Cc1ccnc(SCC(=O)c2ccc(Br)cc2)c1C#N`?
HSF-1 act: 90*; Mdm2 ligase inh: -6; HSV replic up: inactive; HSF1 inh: 53; Hsp70 act: 0
